Values after ≈ are worked out from the molar mass of the structure shown.

From ChEMBL document CHEMBL4665627 (Eur J Med Chem, 2019) come the findings set out here.

What all share (type): functional
The subject of assay [1] is Pseudomonas aeruginosa. Nature of the assay: Antibacterial activity against Pseudomonas aeruginosa assessed as inhibition of bacterial growth after 24 hrs by CLSI protocol based two fold serial dilution method. The gist of the method: (§1)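 Two-fold serial broth dilution in 96-well plates following CLSI; MIC (mM) taken as the lowest concentration giving complete growth inhibition; MIC values from three independent experiments.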

Assay [2] deals with Candida parapsilosis. Nature of the assay: Antifungal activity against Candida parapsilosis ATCC 22019 assessed as inhibition of fungal growth after 24 hrs by CLSI protocol based two fold serial dilution method. To be noted: Lodderomyces parapsilosis. The procedure, abridged:
as §1

The subject of assay [3] is Aspergillus fumigatus. Nature of the assay: Antifungal activity against Aspergillus fumigatus assessed as inhibition of fungal growth after 24 hrs by CLSI protocol based two fold serial dilution method. The gist of the method: as §1
The subject of assay [4] is Candida tropicalis. The assay is described as follows: Antifungal activity against Candida tropicalis assessed as inhibition of fungal growth after 24 hrs by CLSI protocol based two fold serial dilution method. The gist of the method: as §1
Assay [5] concerns Candida albicans. Nature of the assay: Antifungal activity against Candida albicans ATCC 90023 assessed as inhibition of fungal growth after 24 hrs by CLSI protocol based two fold serial dilution method. The procedure, abridged: as §1
In assay [6] the test system is Candida albicans. The assay is described as follows: Antifungal activity against Candida albicans assessed as inhibition of fungal growth after 24 hrs by CLSI protocol based two fold serial dilution method. The procedure, abridged:
as §1

Assay [7] deals with Acinetobacter baumannii. Nature of the assay: Antibacterial activity against Acinetobacter baumannii assessed as inhibition of bacterial growth after 24 hrs by CLSI protocol based two fold serial dilution method. The gist of the method: as §1
Assay [8] has as its system Pseudomonas aeruginosa. The assay is described as follows: Antibacterial activity against Pseudomonas aeruginosa ATCC 27853 assessed as inhibition of bacterial growth after 24 hrs by CLSI protocol based two fold serial dilution method. The procedure, abridged: as §1
The test system of assay [9] is Escherichia coli. Nature of the assay: Antibacterial activity against Escherichia coli ATCC 25922 assessed as inhibition of bacterial growth after 24 hrs by CLSI protocol based two fold serial dilution method. The procedure, abridged:
as §1

Assay [10] concerns Escherichia coli. The assay is described as follows: Antibacterial activity against Escherichia coli assessed as inhibition of bacterial growth after 24 hrs by CLSI protocol based two fold serial dilution method. The gist of the method:
as §1

Assay [11] has as its system Klebsiella pneumoniae. Nature of the assay: Antibacterial activity against Klebsiella pneumoniae assessed as inhibition of bacterial growth after 24 hrs by CLSI protocol based two fold serial dilution method. The procedure, abridged: as §1
For assay [12], the system named is Staphylococcus aureus. Nature of the assay: Antibacterial activity against Staphylococcus aureus ATCC 29213 assessed as inhibition of bacterial growth after 24 hrs by CLSI protocol based two fold serial dilution method.
Assay [13] relates to Staphylococcus aureus. Nature of the assay: Antibacterial activity against Staphylococcus aureus ATCC 25923 assessed as inhibition of bacterial growth after 24 hrs by CLSI protocol based two fold serial dilution method. The procedure, abridged: as §1
Assay [14] concerns Staphylococcus aureus. The assay is described as follows: Antibacterial activity against Staphylococcus aureus assessed as inhibition of bacterial growth after 24 hrs by CLSI protocol based two fold serial dilution method. The gist of the method:
as §1

For assay [15], the system named is Enterococcus faecalis. Nature of the assay: Antibacterial activity against Enterococcus faecalis assessed as inhibition of bacterial growth after 24 hrs by CLSI protocol based two fold serial dilution method. The gist of the method: as §1
For assay [16], the system named is Staphylococcus aureus. Nature of the assay: Antibacterial activity against methicillin-resistant Staphylococcus aureus N315 assessed as inhibition of bacterial growth after 24 hrs by CLSI protocol based two fold serial dilution method.

For the compound `CCn1cc(-c2csc(N)n2)c(=O)c2cc(N3CCN(CC(C)=O)CC3)c(Cl)cc21`, the MIC is 288 µM (≈ 128 µg/mL) in assay [1]; 288 µM (≈ 128 µg/mL) in [2]; 575 µM (≈ 256 µg/mL) in assay [3]; 288 µM (≈ 128 µg/mL) in assay [4]; 144 µM (≈ 64.2 µg/mL) in assay [5]; 575 µM (≈ 256 µg/mL) in [6]. For the same compound, the MIC in [7] worked out at 288 µM (≈ 128 µg/mL); in assay [8], 36 µM (≈ 16.1 µg/mL); in assay [9], 288 µM (≈ 128 µg/mL); in assay [10], 1150 µM (≈ 513 µg/mL); in assay [11], 72 µM (≈ 32.1 µg/mL); in [12], 575 µM (≈ 256 µg/mL). Further, the MIC in assay [13] is 288 µM (≈ 128 µg/mL); in assay [14], 144 µM (≈ 64.2 µg/mL); in assay [15] it was 288 µM (≈ 128 µg/mL); in assay [16], 72 µM (≈ 32.1 µg/mL).

As to `CCn1cc(-c2csc(N)n2)c(=O)c2cc(F)c(N3CCN(Cc4ccc(Cl)cc4Cl)CC3)cc21`, the MIC in assay [1] was 241 µM (≈ 128 µg/mL); in assay [2], 15 µM (≈ 7.99 µg/mL); in assay [3], 482 µM (≈ 257 µg/mL); in assay [4], 482 µM (≈ 257 µg/mL); in assay [5] it was 482 µM (≈ 257 µg/mL); in [6], 482 µM (≈ 257 µg/mL). Moreover, the MIC was 482 µM (≈ 257 µg/mL) in assay [7]; 121 µM (≈ 64.4 µg/mL) in [8]; 482 µM (≈ 257 µg/mL) in assay [9]; 241 µM (≈ 128 µg/mL) in [10]; 241 µM (≈ 128 µg/mL) in [11]; 241 µM (≈ 128 µg/mL) in [12]. The MIC in [13] worked out at 60 µM (≈ 31.9 µg/mL); in [14], 482 µM (≈ 257 µg/mL); in [15], 121 µM (≈ 64.4 µg/mL); in assay [16], 15 µM (≈ 7.99 µg/mL).

In the case of `CCN1CCN(c2cc3c(cc2F)c(=O)c(-c2csc(N)n2)cn3CC)CC1`, the MIC in assay [1] amounted to 319 µM (≈ 128 µg/mL); in assay [2], 80 µM (≈ 32.1 µg/mL); in assay [3], 160 µM (≈ 64.2 µg/mL); in assay [4], 40 µM (≈ 16.1 µg/mL); in [5], 319 µM (≈ 128 µg/mL); in assay [6], 319 µM (≈ 128 µg/mL). Also, the MIC was found to be 319 µM (≈ 128 µg/mL) in assay [7]; 160 µM (≈ 64.2 µg/mL) in assay [8]; 160 µM (≈ 64.2 µg/mL) in [9]; 319 µM (≈ 128 µg/mL) in assay [10]; 160 µM (≈ 64.2 µg/mL) in [11]; 638 µM (≈ 256 µg/mL) in assay [12]. The MIC in assay [13] was 80 µM (≈ 32.1 µg/mL); in [14], 319 µM (≈ 128 µg/mL); in [15], 319 µM (≈ 128 µg/mL); in assay [16] it was 319 µM (≈ 128 µg/mL).

Turning to `CCn1cc(-c2csc(N)n2)c(=O)c2cc(F)c(N3CCN(CC(C)=O)CC3)cc21`, the MIC in assay [1] worked out at 597 µM (≈ 256 µg/mL); in [2] it was 298 µM (≈ 128 µg/mL); in assay [3], 597 µM (≈ 256 µg/mL); in [4], 298 µM (≈ 128 µg/mL); in [5], 37 µM (≈ 15.9 µg/mL); in [6] it was 597 µM (≈ 256 µg/mL). Moreover, the MIC in assay [7] was 298 µM (≈ 128 µg/mL); in [8] it was 149 µM (≈ 64 µg/mL); in assay [9] it was 298 µM (≈ 128 µg/mL); in assay [10], 597 µM (≈ 256 µg/mL); in assay [11], 37 µM (≈ 15.9 µg/mL); in assay [12] it was 298 µM (≈ 128 µg/mL). For the same compound, the MIC in assay [13] came out at 19 µM (≈ 8.16 µg/mL); in assay [14], 37 µM (≈ 15.9 µg/mL); in assay [15] it was 149 µM (≈ 64 µg/mL); in assay [16], 298 µM (≈ 128 µg/mL).

For the compound `CCCCCCCCCCCCN1CCN(c2cc3c(cc2F)c(=O)c(-c2csc(N)n2)cn3CC)CC1`, the MIC in [1] was 473 µM (≈ 256 µg/mL); in assay [2] it was 473 µM (≈ 256 µg/mL); in assay [3], 473 µM (≈ 256 µg/mL); in assay [4], 236 µM (≈ 128 µg/mL); in [5], 946 µM (≈ 513 µg/mL); in assay [6], 473 µM (≈ 256 µg/mL). The MIC in assay [7] came to 473 µM (≈ 256 µg/mL); in assay [8], 473 µM (≈ 256 µg/mL); in assay [9] it was 946 µM (≈ 513 µg/mL); in [10] it was 473 µM (≈ 256 µg/mL); in assay [11], 946 µM (≈ 513 µg/mL); in assay [12] it was 946 µM (≈ 513 µg/mL). Besides, the MIC in assay [13] turned out to be 946 µM (≈ 513 µg/mL); in assay [14] it was 473 µM (≈ 256 µg/mL); in assay [15], 946 µM (≈ 513 µg/mL); in [16], 946 µM (≈ 513 µg/mL).

For `CCn1cc(-c2csc(N)n2)c(=O)c2cc(F)c(N3CCN(CC(=O)N(CCO)CCO)CC3)cc21`, the MIC was 62 µM (≈ 32.2 µg/mL) in assay [1]; 31 µM (≈ 16.1 µg/mL) in [2]; 15 µM (≈ 7.78 µg/mL) in assay [3]; 62 µM (≈ 32.2 µg/mL) in assay [4]; 8 µM (≈ 4.15 µg/mL) in assay [5]; 62 µM (≈ 32.2 µg/mL) in assay [6]. The MIC amounted to 62 µM (≈ 32.2 µg/mL) in assay [7]; 62 µM (≈ 32.2 µg/mL) in [8]; 15 µM (≈ 7.78 µg/mL) in assay [9]; 62 µM (≈ 32.2 µg/mL) in [10]; 62 µM (≈ 32.2 µg/mL) in assay [11]; 62 µM (≈ 32.2 µg/mL) in assay [12]. The MIC in [13] amounted to 8 µM (≈ 4.15 µg/mL); in assay [14], 124 µM (≈ 64.3 µg/mL); in assay [15] it was 15 µM (≈ 7.78 µg/mL); in assay [16] it was 62 µM (≈ 32.2 µg/mL).

For `OC(Cn1cncn1)(Cn1cncn1)c1ccc(F)cc1F` [FLUCONAZOLE], the MIC in assay [2] stood at 13 µM (≈ 3.98 µg/mL); in [3], 836 µM (≈ 256 µg/mL); in [4], 26 µM (≈ 7.96 µg/mL); in [5], 7 µM (≈ 2.14 µg/mL); in assay [6], 13 µM (≈ 3.98 µg/mL).
